From ChEMBL document CHEMBL1155526, “Discovery of a potent, orally active 11beta-hydroxysteroid dehydrogenase type 1 inhibitor for clinical study: identification of (S)-2-((1S,2S,4R)-bicyclo[2.2.1]heptan-2-ylamino)-5-isopropyl-5-methylthiazol-4(5H)-one (AMG 221)” (J Med Chem, 2010)
Active and inactive are the calls of the source. No cut-off for these calls is given here.

Experiments:
[1] = tested on: Mus musculus; test: Antidiabetic activity in diet-induced obese mouse assessed as decrease in fed blood glucose level at 5 mg/kg administered QD via high fat-diet for 13 days measured after day 13 by glucose tolerance test; format: functional, organism-based; design: dose 5 mg/kg
How it was run: (§1)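 DIO male C57BL/6 mice (12 weeks high-fat diet), n = 11-12 per group. Rosiglitazone given in the high-fat chow at ~5 mg/kg/day for 13 or 14 days. Fed blood glucose by glucose meter and plasma insulin by radioimmunoassay before and at end of treatment. Body weight taken at end of treatment.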

[2] = tested on: Mus musculus; test: Antidiabetic activity in diet-induced obese mouse assessed as decrease in plasma insulin level at 5 mg/kg administered QD via high fat-diet for 13 days measured after day 13 by glucose tolerance test; format: functional, organism-based; design: dose 5 mg/kg; how it was run: as §1
[3] = tested on: Mus musculus; test: Antidiabetic activity in diet-induced obese mouse assessed as improvement of glucose tolerance at 5 mg/kg, QD for 13 days measured on day 14 after 12 hrs of fasting by glucose tolerance test
[4] = tested on: Mus musculus; test: Antiobesity activity in diet-induced obese mouse assessed as decrease in body weight at 5 mg/kg administered QD via high fat-diet for 13 days measured after day 13; format: functional, organism-based; design: dose 5 mg/kg; how it was run: as §1
[5] = tested on: Rattus norvegicus; test: Metabolic epimerization in Sprague-Dawley rat assessed as formation of [R]-2-((1S,2S,4R)-bicyclo[2.2.1]heptan-2-ylamino)-5-5iospropylthiazol-4(5H)-one at 10 mg/kg up to 24 hrs by LC-MS/MS analysis; settings: in vivo
[6] = tested on: Rattus norvegicus; test: Metabolic epimerization in Sprague-Dawley rat assessed as formation of [R]-2-((1S,2S,4R)-bicyclo[2.2.1]heptan-2-ylamino)-5-5iospropylthiazol-4(5H)-one at 10 mg/kg, po up to 24 hrs by LC-MS/MS analysis; format: ADME, organism-based; design: dose 10 mg/kg, route oral; settings: in vivo
How it was run: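 Sprague-Dawley rats (n = 2/group) dosed orally at 10 mg/kg. Plasma taken predose and at intervals up to 24 h. Diastereomers separated by HPLC, quantified by positive-ion ESI MS/MS with single ion monitoring. AUC ratio of epimer to parent calculated.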

[7] = tested on: Mus musculus; test: Antidiabetic activity in diet-induced obese mouse assessed as decrease in fed blood glucose level at 25 to 50 mg/kg, po administered via gavage BID for 13 days measured after day 13 by glucose tolerance test; format: functional, organism-based
How it was run: (§2)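 Male C57BL/6 mice on high-fat diet from 3 weeks of age for 12 weeks (DIO), grouped n = 11-12 by pretreatment glucose and body weight. Oral gavage 25 or 50 mg/kg b.i.d. (half dose morning, half afternoon) or vehicle (0.1% Tween-80, 0.5% CMC in water) for 13-14 days. Fed blood glucose by glucose meter, plasma insulin by radioimmunoassay, body weight at study end.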

[8] = Clearance in Sprague-Dawley rat at 2 mg/kg, iv or 10 mg/kg, po; settings: in vivo
[9] = target: T1, Cytochrome P450 1A2 (Homo sapiens, UniProt P05177); test: Inhibition of CYP1A2; format: ADME
T1 sequence (P05177 whole entry): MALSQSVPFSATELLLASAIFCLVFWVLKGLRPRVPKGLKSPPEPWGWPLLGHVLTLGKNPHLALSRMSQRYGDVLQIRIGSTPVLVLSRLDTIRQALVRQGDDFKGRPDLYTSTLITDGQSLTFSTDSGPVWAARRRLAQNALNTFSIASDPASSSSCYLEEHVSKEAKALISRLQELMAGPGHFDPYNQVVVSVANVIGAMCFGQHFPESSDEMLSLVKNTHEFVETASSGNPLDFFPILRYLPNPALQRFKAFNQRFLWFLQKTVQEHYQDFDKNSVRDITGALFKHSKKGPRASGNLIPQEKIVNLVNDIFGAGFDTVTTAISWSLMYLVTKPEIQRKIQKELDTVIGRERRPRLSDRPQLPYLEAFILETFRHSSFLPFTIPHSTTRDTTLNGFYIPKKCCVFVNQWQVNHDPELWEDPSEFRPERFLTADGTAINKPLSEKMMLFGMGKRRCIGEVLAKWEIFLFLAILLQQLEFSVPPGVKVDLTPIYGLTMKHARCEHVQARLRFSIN

[10] = Terminal half life in Beagle dog at 3 mg/kg, iv or 10 mg/kg, po; settings: in vivo, read-out: beta t1/2 (converted)
[11] = tested on: Mus musculus; test: Antidiabetic activity in diet-induced obese mouse assessed as decrease in plasma insulin level at 25 to 50 mg/kg, po administered via gavage BID for 13 days measured after day 13 by glucose tolerance test; format: functional, organism-based; how it was run: as §2
[12] = tested on: Mus musculus; test: Ex vivo inhibition of 11beta-HSD1 in high fat diet-fed C57BL/6 mouse inguinal fat at 15 mg/kg, po measured at 8 hrs by ELISA; format: functional; settings: C57BL/6, 8 h
[13] = target: Cytochrome P450 2D6 (Homo sapiens, UniProt P10635); test: Inhibition of CYP2D6; format: ADME
[14] = Terminal half life in cynomolgus monkey at 2 mg/kg, iv or 10 mg/kg, po; settings: in vivo, read-out: beta t1/2 (converted)
[15] = Clearance in Beagle dog at 3 mg/kg, iv or 10 mg/kg, po; settings: in vivo
[16] = target: T2, 11-beta-hydroxysteroid dehydrogenase type 2 (Homo sapiens, UniProt P80365); test: Inhibition of 11beta-HSD2
T2 sequence (P80365 whole entry): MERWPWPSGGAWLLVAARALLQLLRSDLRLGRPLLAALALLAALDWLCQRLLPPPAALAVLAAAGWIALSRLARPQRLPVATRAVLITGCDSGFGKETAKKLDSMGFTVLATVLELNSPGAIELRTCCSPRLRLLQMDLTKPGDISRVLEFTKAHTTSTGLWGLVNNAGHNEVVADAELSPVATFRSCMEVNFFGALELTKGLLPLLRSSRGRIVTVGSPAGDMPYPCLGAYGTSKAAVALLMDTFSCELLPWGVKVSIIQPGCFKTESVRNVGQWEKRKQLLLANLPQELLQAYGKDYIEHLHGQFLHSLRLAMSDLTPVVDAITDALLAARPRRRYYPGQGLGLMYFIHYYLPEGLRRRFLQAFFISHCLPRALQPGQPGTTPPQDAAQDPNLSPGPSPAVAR

[17] = Volume of distribution at steady state in CD1 mouse at 5 mg/kg, iv or 30 mg/kg, po; format: ADME, organism-based; settings: in vivo, read-out: Vdss
How it was run: (§3)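 iv: mouse 5, rat 2, dog 3, monkey 2 mg/kg in 10% dimethylacetamide/23% water/67% PEG 400. po: mouse 30, rat 10, monkey 10 mg/kg in 0.1% Tween-80/0.5% CMC in water; dog 10 mg/kg in the iv vehicle. Plasma sampled at various time points for drug levels. Half-life is terminal.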

[18] = tested on: Mus musculus; test: Ex vivo inhibition of 11beta-HSD1 in high fat diet-fed C57BL/6 mouse inguinal fat at 15 mg/kg, po measured at 4 hrs by ELISA; format: functional; settings: C57BL/6, 4 h
[19] = Bioavailability in cynomolgus monkey at 2 mg/kg, iv or 10 mg/kg, po; settings: in vivo
[20] = Volume of distribution at steady state in cynomolgus monkey at 2 mg/kg, iv or 10 mg/kg, po; settings: in vivo, read-out: Vdss
[21] = target: Cytochrome P450 3A4 (Homo sapiens, UniProt P08684); test: Inhibition of CYP3A4; format: ADME
[22] = tested on: Mus musculus; test: Ex vivo inhibition of 11beta-HSD1 in high fat diet-fed C57BL/6 mouse inguinal fat at 5 mg/kg, po measured at 8 hrs by ELISA; format: functional; settings: C57BL/6, 8 h
[23] = Clearance in cynomolgus monkey at 2 mg/kg, iv or 10 mg/kg, po; settings: in vivo
[24] = target: Cytochrome P450 2C9 (Homo sapiens, UniProt P11712); test: Inhibition of CYP2C9; format: ADME
[25] = tested on: Mus musculus; test: Ex vivo inhibition of 11beta-HSD1 in high fat diet-fed C57BL/6 mouse inguinal fat at 50 mg/kg, po measured at 8 hrs by ELISA; format: functional; settings: C57BL/6, 8 h
[26] = tested on: Mus musculus; test: Ex vivo inhibition of 11beta-HSD1 in high fat diet-fed C57BL/6 mouse inguinal fat at 50 mg/kg, po measured at 4 hrs by ELISA; format: functional; settings: C57BL/6, 4 h
[27] = Volume of distribution at steady state in Beagle dog at 3 mg/kg, iv or 10 mg/kg, po; settings: in vivo, read-out: Vdss
[28] = Terminal half life in CD1 mouse at 5 mg/kg, iv or 30 mg/kg, po; format: ADME, organism-based; settings: in vivo, read-out: beta t1/2 (converted); how it was run: as §3
[29] = tested on: Mus musculus; test: Ex vivo inhibition of 11beta-HSD1 in high fat diet-fed C57BL/6 mouse inguinal fat at 5 mg/kg, po measured at 4 hrs by ELISA; format: functional; settings: C57BL/6, 4 h
[30] = Metabolic stability in liver microsomes; format: ADME, Microsome
[31] = Bioavailability in Beagle dog at 3 mg/kg, iv or 10 mg/kg, po; settings: in vivo
[32] = tested on: Mus musculus; test: Antidiabetic activity in diet-induced obese mouse assessed as mild improvement of glucose tolerance at 25 to 50 mg/kg, po BID for 13 days measured on day 14 after 12 hrs of fasting by glucose tolerance test
[33] = Clearance in CD1 mouse at 5 mg/kg, iv or 30 mg/kg, po; format: ADME, organism-based; settings: in vivo; how it was run: as §3
[34] = target: T3, Glucocorticoid receptor (Homo sapiens, UniProt P04150); test: Inhibition of glucocorticoid receptor
T3 sequence (P04150 whole entry): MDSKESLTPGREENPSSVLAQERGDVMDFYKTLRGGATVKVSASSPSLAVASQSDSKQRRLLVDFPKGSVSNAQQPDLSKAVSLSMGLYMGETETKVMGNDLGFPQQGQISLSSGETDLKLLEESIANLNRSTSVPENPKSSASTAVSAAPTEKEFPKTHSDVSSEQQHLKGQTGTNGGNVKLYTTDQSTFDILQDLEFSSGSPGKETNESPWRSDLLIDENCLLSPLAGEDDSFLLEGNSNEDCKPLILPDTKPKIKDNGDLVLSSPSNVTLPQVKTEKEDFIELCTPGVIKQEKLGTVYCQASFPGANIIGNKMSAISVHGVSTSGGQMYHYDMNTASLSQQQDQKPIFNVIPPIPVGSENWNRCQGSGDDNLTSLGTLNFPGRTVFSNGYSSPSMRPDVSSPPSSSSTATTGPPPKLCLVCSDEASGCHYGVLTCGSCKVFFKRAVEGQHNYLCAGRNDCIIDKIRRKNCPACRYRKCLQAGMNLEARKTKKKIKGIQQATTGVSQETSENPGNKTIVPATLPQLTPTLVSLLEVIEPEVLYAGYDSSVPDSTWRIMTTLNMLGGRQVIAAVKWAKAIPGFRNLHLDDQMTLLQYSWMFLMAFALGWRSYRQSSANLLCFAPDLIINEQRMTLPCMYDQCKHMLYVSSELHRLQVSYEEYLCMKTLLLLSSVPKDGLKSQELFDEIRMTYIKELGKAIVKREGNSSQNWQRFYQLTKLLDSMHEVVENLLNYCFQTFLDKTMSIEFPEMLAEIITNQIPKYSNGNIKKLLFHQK

[35] = tested on: Mus musculus; test: Antiobesity activity in po dosed diet-induced obese mouse assessed as decrease in body weight administered via gavage BID for 13 days measured after day 13; format: functional, organism-based; how it was run: as §2
[36] = Terminal half life in Sprague-Dawley rat at 2 mg/kg, iv or 10 mg/kg, po; settings: in vivo, read-out: beta t1/2 (converted)
[37] = Bioavailability in Sprague-Dawley rat at 2 mg/kg, iv or 10 mg/kg, po; settings: in vivo
[38] = target: Cytochrome P450 2C19 (Homo sapiens, UniProt P33261); test: Inhibition of CYP2C19; format: ADME
[39] = Bioavailability in CD1 mouse at 5 mg/kg, iv or 30 mg/kg, po; format: ADME, organism-based; settings: in vivo; how it was run: as §3

Sequence of Cytochrome P450 2C19 (P33261 whole entry): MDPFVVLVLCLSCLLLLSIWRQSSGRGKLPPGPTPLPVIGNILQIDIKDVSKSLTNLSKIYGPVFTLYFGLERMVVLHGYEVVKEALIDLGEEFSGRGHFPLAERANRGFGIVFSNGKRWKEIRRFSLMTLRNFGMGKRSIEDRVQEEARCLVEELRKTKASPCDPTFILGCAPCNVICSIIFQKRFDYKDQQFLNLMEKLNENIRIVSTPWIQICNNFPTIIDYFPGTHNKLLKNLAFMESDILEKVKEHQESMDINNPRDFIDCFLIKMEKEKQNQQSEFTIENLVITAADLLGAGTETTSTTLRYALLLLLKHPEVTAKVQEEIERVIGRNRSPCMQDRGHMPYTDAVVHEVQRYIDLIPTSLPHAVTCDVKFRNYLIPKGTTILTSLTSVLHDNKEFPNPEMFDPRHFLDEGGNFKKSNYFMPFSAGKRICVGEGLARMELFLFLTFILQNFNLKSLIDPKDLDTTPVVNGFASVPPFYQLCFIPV
Sequence of Cytochrome P450 3A4 (P08684 whole entry): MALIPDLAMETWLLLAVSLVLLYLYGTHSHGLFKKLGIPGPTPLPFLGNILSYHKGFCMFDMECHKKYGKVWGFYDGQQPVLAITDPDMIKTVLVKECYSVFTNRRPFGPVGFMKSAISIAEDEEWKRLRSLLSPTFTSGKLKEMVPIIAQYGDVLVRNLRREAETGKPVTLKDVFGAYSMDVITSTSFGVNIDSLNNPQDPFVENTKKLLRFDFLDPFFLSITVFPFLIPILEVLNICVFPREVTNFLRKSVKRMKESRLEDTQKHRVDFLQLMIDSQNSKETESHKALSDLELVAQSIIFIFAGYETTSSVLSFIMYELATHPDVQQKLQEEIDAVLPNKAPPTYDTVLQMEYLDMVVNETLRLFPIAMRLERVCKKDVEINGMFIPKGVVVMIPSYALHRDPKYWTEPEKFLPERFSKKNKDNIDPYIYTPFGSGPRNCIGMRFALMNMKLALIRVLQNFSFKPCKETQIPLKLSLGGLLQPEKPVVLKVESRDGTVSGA
Sequence of Cytochrome P450 2D6 (P10635 whole entry): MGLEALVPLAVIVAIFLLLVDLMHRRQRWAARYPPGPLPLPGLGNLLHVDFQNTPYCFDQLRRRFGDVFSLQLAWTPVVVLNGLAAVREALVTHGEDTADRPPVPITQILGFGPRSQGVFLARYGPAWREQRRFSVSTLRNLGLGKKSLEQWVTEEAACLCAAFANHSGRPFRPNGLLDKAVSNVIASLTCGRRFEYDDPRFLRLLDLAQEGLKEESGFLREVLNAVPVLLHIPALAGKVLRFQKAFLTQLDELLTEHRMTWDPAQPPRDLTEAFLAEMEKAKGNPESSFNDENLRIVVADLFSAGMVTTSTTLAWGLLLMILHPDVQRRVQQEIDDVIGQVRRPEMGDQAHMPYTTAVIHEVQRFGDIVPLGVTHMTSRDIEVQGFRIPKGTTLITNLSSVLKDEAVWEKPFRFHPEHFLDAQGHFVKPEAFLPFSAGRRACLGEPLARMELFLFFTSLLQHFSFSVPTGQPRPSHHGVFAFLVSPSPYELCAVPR
Sequence of Cytochrome P450 2C9 (P11712 whole entry): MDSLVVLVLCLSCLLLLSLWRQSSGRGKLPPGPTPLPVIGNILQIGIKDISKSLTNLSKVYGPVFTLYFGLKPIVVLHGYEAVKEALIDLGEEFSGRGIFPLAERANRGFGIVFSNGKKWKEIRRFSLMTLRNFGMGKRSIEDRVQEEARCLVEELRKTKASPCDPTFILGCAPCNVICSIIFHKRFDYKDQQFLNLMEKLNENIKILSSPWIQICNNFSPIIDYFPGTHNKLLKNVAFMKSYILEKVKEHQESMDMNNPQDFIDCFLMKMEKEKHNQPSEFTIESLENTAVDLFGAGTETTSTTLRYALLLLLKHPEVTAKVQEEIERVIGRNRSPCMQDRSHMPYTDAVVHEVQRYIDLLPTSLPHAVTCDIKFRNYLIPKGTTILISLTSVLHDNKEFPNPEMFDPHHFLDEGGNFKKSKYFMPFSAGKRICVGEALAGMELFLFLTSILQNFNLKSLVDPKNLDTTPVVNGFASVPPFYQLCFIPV

## CN(CCOc1ccc(CC2SC(=O)NC2=O)cc1)c1ccccn1 (centres undefined)
[1]
  inhibition: Active
[2]
  inhibition: Active
[3]
  Activity: inactive
[4]
  inhibition: inactive

## CC(C)[C@@H]1SC(N[C@H]2C[C@@H]3CC[C@H]2C3)=NC1=O
[5]
  Activity: 39%
[6]
  Activity: 39%

## CC(C)[C@]1(C)SC(N[C@H]2C[C@@H]3CC[C@H]2C3)=NC1=O
[7]
  inhibition: Active
[8]
  clearance: 22.7 mL/min/kg
[9]
  IC50: > 15 µM
[10]
  half-life: 8.1 h
[11]
  inhibition: Active
[12]
  inhibition in vivo at 15 mg/kg: 36%
[13]
  IC50: > 15 µM
[14]
  half-life: 0.6 h
[15]
  clearance: 15.7 mL/min/kg
[16]
  IC50: > 10 µM
[17]
  Vd: 1 L/kg
[18]
  inhibition in vivo at 15 mg/kg: 55%
[19]
  bioavailability: 7%
[20]
  Vd: 0.98 L/kg
[21]
  IC50: > 15 µM
[22]
  inhibition in vivo at 5 mg/kg: 10%
[23]
  clearance: 31.5 mL/min/kg
[24]
  IC50: > 15 µM
[25]
  inhibition in vivo at 50 mg/kg: 39%
[26]
  inhibition in vivo at 50 mg/kg: 47%
[27]
  Vd: 1.02 L/kg
[28]
  half-life: 15.6 h
[29]
  inhibition in vivo at 5 mg/kg: 33%
[30]
  Km: > 100 µM
[31]
  bioavailability: 50%
[32]
  Activity: Active
[33]
  clearance: 52.7 mL/min/kg
[34]
  IC50: > 10 µM
[35]
  inhibition: Dose-dependent effect
[36]
  half-life: 41.5 h
[37]
  bioavailability: 34%
[38]
  IC50: > 15 µM
[39]
  bioavailability: 54%
